Calls of active or inactive are those of the source. The rule behind the calls is not given here.

Tested on in one data set: not listed separately
Nature of the data set: Metal chelating activity assessed as stoichiometric ratio of compound to Fe2+ ion at 0.1 to 0.5 mM of compound and metal ion mixture after 45 mins by spectrophotometric analysis. It is filed as physicochemical. To be noted: 0.75 h, 500 µM. The gist of the method:
(§1)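 Job continuous-variation method at 23 °C. Compound dissolved in acetonitrile, then diluted to 0.1 mM stock in 1 mM acetate pH 6.5. Compound + ion at constant total 0.1–0.5 mM with varied mole fraction. After 45 min equilibration, UV absorbance scanned 210–310 nm. Stoichiometry taken from the intersection of lines. Mean ± SD, n = 3.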
Consider `O=C1CCC(=O)N1c1ncc(O)cn1`, for which the Ratio is recorded as 2.06.
For the compound `COc1nc(N2C(=O)CCC2=O)nc(OC)c1O`, the Ratio was determined as 2.03.

The test system of a further data set is ARPE-19. Kind of data set: Neuroprotective activity against Fenton reagent-induced ROS generation-stimulated cytotoxicity in human ARPE19 cells assessed as cell viability at 1 mM after 2 hrs by MTS assay. The data set is classed as functional, cell-based.
Conditions: not given
An outline of the steps:
(§2)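 Cells in 96-well format exposed 2 h to Fenton reagent (1 mM H2O2 + 1 mM Fe2+) with or without 1 mM compound in 0.16% DMSO. Viability by MTS assay, normalized to untreated cells without Fenton reagent (100%). Mean ± SEM, n = 4. ANOVA.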
On to `O=C1CCC(=O)N1c1ncc(O)cn1`, for which the result was Active.
In the case of `CN(C)S(=O)(=O)N1CC(=O)N(c2ncc(O)cn2)C(=O)C1`, the result was Active.
On to `COc1nc(N2C(=O)CCC2=O)nc(OC)c1O`, for which the result was Active.

Tested on in the next data set: not listed separately
Kind of data set: Metal chelating activity assessed as stoichiometric ratio of compound to Cu+ ion at 0.1 to 0.5 mM of compound and metal ion mixture after 45 mins by spectrophotometric analysis. The data set is classed as physicochemical. To be noted: 0.75 h, 500 µM. An outline of the steps: as §1
Regarding `O=C1CCC(=O)N1c1ncc(O)cn1`, the Ratio is listed as 2.01.
Consider `COc1nc(N2C(=O)CCC2=O)nc(OC)c1O`, for which the Ratio was determined as 2.03.

In another data set the test system is ARPE-19. Kind of data set: Neuroprotective activity against Fenton reagent-induced ROS generation in human ARPE19 cells assessed as increase in GSH level at 1 mM after 2 hrs by DTNB method.
Conditions: not given
The data set is classed as functional, cell-based. An outline of the steps: (§3)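 Cells grown in 60 or 150 mm dishes and exposed 2 h to Fenton reagent (1 mM H2O2 + 1 mM Fe2+) with or without 1 mM compound in 0.16% DMSO. Intracellular glutathione then measured. Mean ± SEM, n = 6. ANOVA.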
Take `O=C1CCC(=O)N1c1ncc(O)cn1`: the result was Active.
Turning to `CN(C)S(=O)(=O)N1CC(=O)N(c2ncc(O)cn2)C(=O)C1`, the result was Active.
Still for that read-out and setting: the same measure for `COc1nc(N2C(=O)CCC2=O)nc(OC)c1O`: “Active”.

The subject of the next data set is ARPE-19. Nature of the data set: Neuroprotective activity against Fenton reagent-induced hydroxy radical-stimulated cytotoxicity in human ARPE19 cells assessed as cell survival at 1 to 1000 uM preincubated for 1 hr followed by Fenton reagent challenge for 2 hrs by fluorescence-based LIVE/DEAD viability/cytotoxicity assay. The data set is classed as functional.
Conditions: not given
The gist of the method:
(§4)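 After a PBS wash, cells preincubated 1 h at 37 °C in serum-free medium with 1–1000 μM compound. Fenton reagent (Fe2+/H2O2, 100 μM final) then added for 2 h. Stained 15 min at 37 °C with calcein AM 8 μM and EthD-1 16 μM. Fluorescence read at 494/517 and 528/617 nm. % live cells calculated from blank-corrected single-dye controls; dead-cell control 70% ethanol. Mean ± SEM, n = 6.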
For the compound `O=C1CCC(=O)N1c1ncc(O)cn1`, the Activity result is “Dose-dependent effect”.
Consider `CN(C)S(=O)(=O)N1CC(=O)N(c2ncc(O)cn2)C(=O)C1`, for which the Activity result is “Dose-dependent effect”.
For the compound `COc1nc(N2C(=O)CCC2=O)nc(OC)c1O`, the Activity result was “Dose-dependent effect”.

Tested on in a further data set: not listed separately
Nature of the data set: Metal chelating activity assessed as stoichiometric ratio of compound to Zn2+ ion at 0.1 to 0.5 mM of compound and metal ion mixture after 45 mins by spectrophotometric analysis. It is filed as physicochemical. The conditions noted are these: 0.75 h, 500 µM. An outline of the steps: as §1
`O=C1CCC(=O)N1c1ncc(O)cn1`: the Ratio was 1.87.
For the compound `COc1nc(N2C(=O)CCC2=O)nc(OC)c1O`, the Ratio was determined as 2.01.

A further data set deals with Brain. Nature of the data set: Drug uptake in brain of C57BL/6 mouse assessed per mg of protein at 80 mg/kg, po administered everyday for 14 days by HPLC-MS analysis. It is filed as ADME, organism-based. To be noted: in vivo, 336 h. The gist of the method: (§5)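 C57BL/6 mice fed chow containing 0.05% compound (~80 mg/kg/day average) for 14 days. Perfused with PBS; brain, lens and neural retina homogenized in ice-cold 10 mM acetate pH 4 with internal standard. Extracted with TCA precipitation and chloroform. Analyzed by reverse-phase C18 HPLC.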
For `CN(C)S(=O)(=O)N1CC(=O)N(c2ncc(O)cn2)C(=O)C1`, the Drug uptake came to 3 ng/mg.

Tested on in another data set: not listed separately
Kind of data set: Metal chelating activity assessed as stoichiometric ratio of compound to Fe3+ ion at 0.1 to 0.5 mM of compound and metal ion mixture after 45 mins by spectrophotometric analysis. The data set is classed as physicochemical. The conditions noted are these: 0.75 h, 500 µM. An outline of the steps: as §1
On to `O=C1CCC(=O)N1c1ncc(O)cn1`, for which the Ratio was 2.01.
Still for that read-out and setting: the same measure for `COc1nc(N2C(=O)CCC2=O)nc(OC)c1O`: 2.12.

Tested on in a further data set: not listed separately
Nature of the data set: Drug uptake in lens of C57BL/6 mouse assessed per mg of protein at 80 mg/kg, po administered everyday for 14 days by HPLC-MS analysis. The conditions noted are these: in vivo, 336 h. It is filed as ADME, organism-based, Lens of camera-type eye. The gist of the method: as §5
For `O=C1CCC(=O)N1c1ncc(O)cn1`, the Drug uptake entry was “Active”.
Same read-out and setting: under `CN(C)S(=O)(=O)N1CC(=O)N(c2ncc(O)cn2)C(=O)C1` stands “Active”; under `COc1nc(N2C(=O)CCC2=O)nc(OC)c1O`, “Active”.

Tested on in another data set: not listed separately
Kind of data set: Drug uptake in neural retina of C57BL/6 mouse assessed per mg of protein at 80 mg/kg, po administered everyday for 14 days by HPLC-MS analysis. The data set is classed as ADME, organism-based. The conditions noted are these: in vivo, 336 h. The gist of the method: as §5
In the case of `O=C1CCC(=O)N1c1ncc(O)cn1`, the Drug uptake entry is “Active”.
For the compound `CN(C)S(=O)(=O)N1CC(=O)N(c2ncc(O)cn2)C(=O)C1`, the Drug uptake entry is recorded as “Active”.
With `COc1nc(N2C(=O)CCC2=O)nc(OC)c1O`, the Drug uptake entry is “Active”.

Tested on in a further data set: not listed separately
Nature of the data set: Metal chelating activity assessed as stoichiometric ratio of compound to Cu2+ ion at 0.1 to 0.5 mM of compound and metal ion mixture after 45 mins by spectrophotometric analysis. It is filed as physicochemical. The conditions noted are these: 0.75 h, 500 µM. An outline of the steps: as §1
As for `O=C1CCC(=O)N1c1ncc(O)cn1`, the Ratio was determined as 2.28.
`COc1nc(N2C(=O)CCC2=O)nc(OC)c1O`: the Ratio is 2.13.

Tested on in another data set: not listed separately
Nature of the data set: Cytotoxicity against human ARPE19 cells assessed as reduction in cell viability at 1 mM after 2 hrs by MTS assay. It is filed as cell-based. The conditions noted are these: arpe-19, 2 h, 1000 µM. The gist of the method:
(§6)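 ARPE-19 grown in DMEM + 4% FBS and SH-SY5Y in EMEM/F12 + 10% FBS, at 37 °C, 5% CO2. Plated at 1 × 10^4 cells/well. Exposed 2 h to 1 mM compound (0.16% DMSO) without oxidant. Viability by MTS. Mean ± SEM, n = 4, ANOVA versus blank control.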
In the case of `O=C1CCC(=O)N1c1ncc(O)cn1`, the Activity result is “Non-toxic”.
In the case of `COc1nc(N2C(=O)CCC2=O)nc(OC)c1O`, the Activity result is “Non-toxic”.

In the next data set the test system is SH-SY5Y. Nature of the data set: Neuroprotective activity against Fenton reagent-induced hydroxy radical-stimulated cytotoxicity in human SH-SY5Y cells assessed as cell survival at 1 to 1000 uM preincubated for 1 hr followed by Fenton reagent challenge for 2 hrs by fluorescence-based LIVE/DEAD viability/cytotoxicity assay.
Conditions: not given
The data set is classed as functional. An outline of the steps: as §4
As for `O=C1CCC(=O)N1c1ncc(O)cn1`, the Activity entry was “Dose-dependent effect”.
Turning to `CN(C)S(=O)(=O)N1CC(=O)N(c2ncc(O)cn2)C(=O)C1`, the Activity result is “Dose-dependent effect”.
In the case of `COc1nc(N2C(=O)CCC2=O)nc(OC)c1O`, the Activity result was “Dose-dependent effect”.

The subject of a further data set is SH-SY5Y. Nature of the data set: Cytotoxicity against human SH-SY5Y cells assessed as reduction in cell viability at 1 mM after 2 hrs by MTS assay. The conditions noted are these: 1000 µM. It is filed as cell-based. The gist of the method:
as §6
As to `O=C1CCC(=O)N1c1ncc(O)cn1`, the Activity entry was “Non-toxic”.
Regarding `COc1nc(N2C(=O)CCC2=O)nc(OC)c1O`, the Activity result is “Non-toxic”.

A further data set deals with ARPE-19. Nature of the data set: Antioxidant activity in human ARPE19 cells assessed as reduction of xanthine oxidase-mediated superoxide generation preincubated for 1 hr followed by xanthine oxidase challenge for 1 hr by MitoSOX staining-based fluorescence analysis. The data set is classed as functional, cell-based.
Conditions: not given
The gist of the method:
(§7)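 Cells washed with PBS, then preincubated 1 h at 37 °C in serum-free medium with 1, 10, 100 or 1000 μM compound, or SOD 25 μg/mL as reference. Xanthine oxidase added (25 mU/mL; ~100 μM superoxide) for 1 h more. After a PBS wash, cells stained with MitoSOX Red (5 μM) for 2 h. Fluorescence read at Ex/Em 510/580 nm.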
As for `O=C1CCC(=O)N1c1ncc(O)cn1`, the Activity entry was “Dose-dependent effect”.
For the compound `CN(C)S(=O)(=O)N1CC(=O)N(c2ncc(O)cn2)C(=O)C1`, the Activity entry is “Dose-dependent effect”.
Same read-out and setting: the same measure for `COc1nc(N2C(=O)CCC2=O)nc(OC)c1O`: “Dose-dependent effect”.

Tested on in a further data set: not listed separately
Nature of the data set: Metal chelating activity assessed as stoichiometric ratio of compound to Mg2+ ion at 0.1 to 0.5 mM of compound and metal ion mixture after 45 mins by spectrophotometric analysis. It is filed as physicochemical. To be noted: 0.75 h, 500 µM. The gist of the method:
as §1
As to `O=C1CCC(=O)N1c1ncc(O)cn1`, the Ratio is 0.
As to `COc1nc(N2C(=O)CCC2=O)nc(OC)c1O`, the Ratio is recorded as 0.

Tested on in a further data set: not listed separately
Nature of the data set: Metal chelating activity assessed as stoichiometric ratio of compound to Ca2+ ion at 0.1 to 0.5 mM of compound and metal ion mixture after 45 mins by spectrophotometric analysis. The data set is classed as physicochemical. The conditions noted are these: 0.75 h, 500 µM. The gist of the method:
as §1
As to `O=C1CCC(=O)N1c1ncc(O)cn1`, the Ratio was 0.
On to `COc1nc(N2C(=O)CCC2=O)nc(OC)c1O`, for which the Ratio was found to be 0.

The subject of the next data set is SH-SY5Y. Nature of the data set: Antioxidant activity in human SH-SY5Y cells assessed as reduction of xanthine oxidase-mediated superoxide generation preincubated for 1 hr followed by xanthine oxidase challenge for 1 hr by MitoSOX staining-based fluorescence analysis. It is filed as functional, cell-based.
Conditions: not given
An outline of the steps: as §7
Regarding `O=C1CCC(=O)N1c1ncc(O)cn1`, the Activity entry is “Dose-dependent effect”.
Take `CN(C)S(=O)(=O)N1CC(=O)N(c2ncc(O)cn2)C(=O)C1`: the Activity entry is “Dose-dependent effect”.
On the same count and under the same terms, the same measure for `COc1nc(N2C(=O)CCC2=O)nc(OC)c1O`: “Dose-dependent effect”.

A further data set deals with SH-SY5Y. Kind of data set: Neuroprotective activity against Fenton reagent-induced ROS generation-stimulated cytotoxicity in human SH-SY5Y cells assessed as cell viability at 1 mM after 2 hrs by MTS assay. The data set is classed as functional, cell-based.
Conditions: not given
An outline of the steps: as §2
On to `O=C1CCC(=O)N1c1ncc(O)cn1`, for which the outcome was Active.
Turning to `CN(C)S(=O)(=O)N1CC(=O)N(c2ncc(O)cn2)C(=O)C1`, the result was Active.
In the case of `COc1nc(N2C(=O)CCC2=O)nc(OC)c1O`, the result was Active.

The subject of the next data set is SH-SY5Y. Nature of the data set: Neuroprotective activity against Fenton reagent-induced ROS generation in human SH-SY5Y cells assessed as increase in GSH level at 1 mM after 2 hrs by DTNB method. The data set is classed as functional, cell-based.
Conditions: not given
An outline of the steps: as §3
For `O=C1CCC(=O)N1c1ncc(O)cn1`, the result was Active.
As for `CN(C)S(=O)(=O)N1CC(=O)N(c2ncc(O)cn2)C(=O)C1`, the result was Active.
Regarding `COc1nc(N2C(=O)CCC2=O)nc(OC)c1O`, the outcome was Active.

Tested on in a further data set: not listed separately
Kind of data set: Metal chelating activity assessed as stoichiometric ratio of compound to Mn2+ ion at 0.1 to 0.5 mM of compound and metal ion mixture after 45 mins by spectrophotometric analysis. The data set is classed as physicochemical. To be noted: 0.75 h, 500 µM. An outline of the steps: as §1
With `O=C1CCC(=O)N1c1ncc(O)cn1`, the Ratio came out at 2.14.
On the same count and under the same terms, the same measure for `COc1nc(N2C(=O)CCC2=O)nc(OC)c1O`: 2.22.

(Values after ChEMBL document CHEMBL3739318, “Orally Bioavailable Metal Chelators and Radical Scavengers: Multifunctional Antioxidants for the Coadjutant Treatment of Neurodegenerative Diseases” (J Med Chem, 2015).)
